Experimental data of several laboratories.
Observed: cell growth or viability

| SMILES | cell line | assay | setting | quantity | value |
| --- | --- | --- | --- | --- | --- |
| N.N.[Cl][Pt][Cl] | A-375 | SRB | – | EC50 | 1.2 µM |
| COc1ccc(C(=O)c2c[nH]c3ncc(-c4ccc(N5CCNCC5)nc4)cc23)cc1 | MRC5 | MTT | 10 µM, 48 h | viability | 99.2% |
| CO[C@]1([C@@H]2CSC(=O)N2CCCO)C[C@H]2C[C@@H](CC[C@H](C)/C=C\C=C\CC/C(C)=C\C(=O)O2)O1 | MDA-MB-231 | MTT | 72 h | IC50 | > 50 µM |
| O=C(c1ccc(F)cc1)c1c[nH]c2ncc(-c3ccnc(N4CCOCC4)c3)cc12 | MRC5 | MTT | 10 µM, 48 h | viability | 89.4% |
| COc1c2c(cc3c1OCO3)[C@]13C=C[C@H](OC)C[C@@H]1[N@](C2)C[C@H]3OC(=O)c1ccco1 | MRC5 | WST-1 | – | IC50 | > 10 µM |
| CCN1C(=O)SCC1C1(OC)CC2CC(CCC(C)C=CC=CCCC(C)=CC(=O)O2)O1 (stereo not drawn) | MDA-MB-231 | MTT | 72 h | IC50 | > 50 µM |
| O=C(c1cccc(F)c1)c1c[nH]c2ncc(-c3ccc(N4CCNCC4)nc3)cc12 | MRC5 | MTT | 10 µM, 48 h | viability | 66.2% |
| C/C1=C/C(=O)O[C@@H]2C[C@@H](CC[C@H](C)/C=C\C=C\CC1)O[C@@](OCCc1ccccc1)([C@@H]1CSC(=O)N1)C2 | MDA-MB-231 | MTT | 72 h | IC50 | 2.71 µM |
| C1COCCN1.COc1ccc(/C=C\c2cc(I)c(OC)c(I)c2)cc1OP(=O)(O)O | KM-20L2 | SRB | 48 h | GI50 | > 1 µg/mL |
| O=C(c1ccc(F)cc1)c1c[nH]c2ncc(-c3ccc(N4CCNCC4)nc3)cc12 | MRC5 | MTT | 10 µM, 48 h | viability | 89.4% |
| CO[C@]1([C@@H]2CSC(=O)N2C2CCCC2)C[C@H]2C[C@@H](CC[C@H](C)/C=C\C=C\CC/C(C)=C\C(=O)O2)O1 | MDA-MB-231 | MTT | 72 h | IC50 | 5.07 µM |
| [Cl-].[Cl-].[Co+2] | BEL-7404 | MTT | 48 h | IC50 | > 150 µM |
